The source made the active and inactive calls. The rule behind the calls is not given here.
Assays:
[1] = target: T1, D(3) dopamine receptor (Homo sapiens, UniProt P35462); assay: Displacement of [3H]N-methylspiperone from human D3 receptor expressed in HEK293 cell membranes measured after 60 mins by scintillation counting method
Outline: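 HEK293 cells stably expressing human D3R; membranes in EBSS buffer pH 7.4, stored at −80 °C. 20 μg protein/well with 0.4 nM [3H]N-methylspiperone (final), half-log dilutions in 30% DMSO, in triplicate. 60 min at room temperature, then GF/B filtration. Nonspecific binding with 10 μM (+)-butaclamol.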

[2] = target: T2, D(4) dopamine receptor (Homo sapiens, UniProt P21917); assay: Displacement of [3H]N-methylspiperone from human D4.4 receptor expressed in HEK293 cell membranes measured after 60 mins by scintillation counting method
T2 sequence (P21917 whole entry): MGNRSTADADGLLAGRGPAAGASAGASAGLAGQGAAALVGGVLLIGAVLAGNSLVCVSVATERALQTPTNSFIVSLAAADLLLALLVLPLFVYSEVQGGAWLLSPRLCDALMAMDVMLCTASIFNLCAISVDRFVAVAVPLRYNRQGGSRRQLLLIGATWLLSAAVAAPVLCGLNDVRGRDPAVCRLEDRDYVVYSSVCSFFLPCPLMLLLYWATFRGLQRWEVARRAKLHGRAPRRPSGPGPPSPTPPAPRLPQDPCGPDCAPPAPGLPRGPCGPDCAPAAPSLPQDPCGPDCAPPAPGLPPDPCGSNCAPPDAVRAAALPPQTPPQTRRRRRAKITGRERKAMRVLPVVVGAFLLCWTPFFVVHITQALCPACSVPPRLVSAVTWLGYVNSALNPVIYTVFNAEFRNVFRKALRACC
Outline: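 Frozen HEK293 membranes stably expressing human D4.4R (30 μg/well) in EBSS-bicarbonate buffer, pH 7.4, were incubated with 0.4 nM [3H]N-methylspiperone and half-log compound dilutions (30% DMSO vehicle) for 60 min at room temperature. Nonspecific binding was defined by 10 μM (+)-butaclamol. Samples were filtered on GF/B filters and counted by scintillation.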

[3] = target: T3, D(2) dopamine receptor (Homo sapiens, UniProt P14416); assay: Agonist activity at human D2L receptor expressed in CHOK1 cells assessed as inhibition of forskolin-induced cAMP accumulation measured after 30 mins by Eu-cAMP tracer based TR-FRET assay; type: cell-based
T3 sequence (P14416 whole entry, canonical isoform): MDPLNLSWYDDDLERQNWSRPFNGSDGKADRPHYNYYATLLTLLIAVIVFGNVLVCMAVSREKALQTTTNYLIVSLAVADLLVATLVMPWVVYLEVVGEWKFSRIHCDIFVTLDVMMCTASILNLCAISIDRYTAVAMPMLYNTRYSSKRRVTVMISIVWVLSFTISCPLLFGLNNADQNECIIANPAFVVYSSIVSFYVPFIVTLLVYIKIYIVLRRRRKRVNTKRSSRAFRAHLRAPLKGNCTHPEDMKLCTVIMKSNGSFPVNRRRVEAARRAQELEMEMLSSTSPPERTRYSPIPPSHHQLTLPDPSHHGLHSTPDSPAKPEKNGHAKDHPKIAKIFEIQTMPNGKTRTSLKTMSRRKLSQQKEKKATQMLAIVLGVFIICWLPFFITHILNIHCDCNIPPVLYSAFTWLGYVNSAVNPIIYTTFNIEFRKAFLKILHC
Outline: (§1)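 LANCE Ultra TR-FRET cAMP assay in CHO-K1 cells stably expressing human D2R long isoform or D4R. Cells were plated in HBSS/5 mM HEPES/0.2 μM metabisulfite, then immediately given compound plus forskolin (10 μM final) for 30 min at room temperature. Eu-cAMP tracer and ULight-anti-cAMP were added for 2 h in the dark. Values are % of maximal dopamine signal, nonlinear regression of triplicate runs, n = 3–4.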

[4] = target: T3, D(2) dopamine receptor; assay: Antagonist activity at human D2L receptor expressed in CHOK1 cells assessed as suppression of dopamine-induced inhibition of forskolin-stimulated cAMP accumulation measured after 30 mins by Eu-cAMP tracer based TR-FRET assay relative to dopamine; type: cell-based; conditions: 0.5 h
[5] = target: T2, D(4) dopamine receptor; assay: Agonist activity at human D4 receptor expressed in CHOK1 cells assessed as inhibition of forskolin-induced cAMP accumulation measured after 30 mins by Eu-cAMP tracer based TR-FRET assay; type: functional, cell-based; outline: as §1
[6] = target: T2, D(4) dopamine receptor; assay: Antagonist activity at human D4 receptor expressed in CHOK1 cells assessed as suppression of dopamine-induced inhibition of forskolin-stimulated cAMP accumulation measured after 30 mins by Eu-cAMP tracer based TR-FRET assay; type: functional, cell-based
[7] = target: T3, D(2) dopamine receptor; assay: Agonist activity at human D2L receptor expressed in CHOK1 cells assessed as induction of beta-arrestin recruitment measured after 90 mins by luminescence assay; type: cell-based
Outline: (§2)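 PathHunter enzyme-complementation assay in CHO-K1 cells stably expressing human D2R long isoform, D3R or D4R, seeded overnight in Ham's F12/10% FBS. Compounds were diluted in PBS with 0.2 μM sodium metabisulfite and applied at multiple concentrations for 90 min at 37 °C. Detection reagent was added for 45–60 min at room temperature, then luminescence was read. Values are % of maximal dopamine response, from nonlinear regression of triplicate runs, mean ± SEM, n = 3–4.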

[8] = target: T3, D(2) dopamine receptor; assay: Antagonist activity at human D2L receptor expressed in CHOK1 cells assessed as inhibition of dopamine-induced beta-arrestin recruitment measured after 90 mins by luminescence assay relative to control; type: cell-based
Outline: (§3)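 Antagonist-mode PathHunter β-arrestin assay in CHO-K1 cells stably expressing human D2R long isoform or D3R, seeded overnight. Compound dilutions in PBS with 0.2 μM metabisulfite were co-incubated with an EC80 dopamine concentration for 90 min at 37 °C. Detection reagent was added for 45–60 min at room temperature, then luminescence was read. Values are % of dopamine EC80 response, from nonlinear regression of triplicate runs, n = 3–4.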

[9] = target: T3, D(2) dopamine receptor; assay: Antagonist activity at human D2L receptor expressed in CHOK1 cells assessed as inhibition of dopamine-induced beta-arrestin recruitment measured after 90 mins by luminescence assay; type: cell-based; outline: as §3
[10] = target: T1, D(3) dopamine receptor; assay: Agonist activity at human D3 receptor expressed in CHOK1 cells assessed as induction of beta-arrestin recruitment measured after 90 mins by luminescence assay; type: cell-based; outline: as §2
[11] = target: T1, D(3) dopamine receptor; assay: Antagonist activity at human D3 receptor expressed in CHOK1 cells assessed as inhibition of dopamine-induced beta-arrestin recruitment measured after 90 mins by luminescence assay; type: cell-based; outline: as §3
[12] = target: T2, D(4) dopamine receptor; assay: Agonist activity at human D4 receptor expressed in CHOK1 cells assessed as induction of beta-arrestin recruitment measured after 90 mins by luminescence assay; type: cell-based; outline: as §2
[13] = target: T2, D(4) dopamine receptor; assay: Antagonist activity at human D4 receptor expressed in CHOK1 cells assessed as inhibition of dopamine-induced beta-arrestin recruitment measured after 90 mins by luminescence assay; type: cell-based
[14] = target: T1, D(3) dopamine receptor; assay: Displacement of [3H](R)-(+)-7-OH-DPAT from human D3 receptor expressed in HEK293 cell membranes measured after 90 mins by scintillation counting method
Outline: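 Fresh HEK293 hD3R membranes (40 μg/well) in 50 mM Tris, 10 mM MgCl2, 1 mM EDTA, pH 7.4 were incubated with 0.5 nM [3H]-(R)-(+)-7-OH-DPAT and half-log compound dilutions in 30% DMSO for 90 min at room temperature. Nonspecific binding was defined with 10 μM (+)-butaclamol. Samples were filtered on PEI-soaked GF/B filters and counted by scintillation.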

[15] = target: T2, D(4) dopamine receptor; assay: Displacement of [3H](R)-(+)-7-OH-DPAT from human D4.4 receptor expressed in HEK293 cell membranes measured after 90 mins by scintillation counting method
Outline: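 HEK293 cells stably expressing human D4.4R; membranes used fresh in 50 mM Tris, 10 mM MgCl2, 1 mM EDTA, pH 7.4. 60 μg protein/well with 3 nM [3H]-(R)-(+)-7-OH-DPAT (final), half-log dilutions in 30% DMSO, in triplicate. 90 min at room temperature, then GF/B filtration. Nonspecific binding with 10 μM (+)-butaclamol.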

[16] = target: T3, D(2) dopamine receptor; assay: Agonist activity at human D2L receptor expressed in CHOK1 cells assessed as inhibition of forskolin-induced cAMP accumulation measured after 30 mins by Eu-cAMP tracer based TR-FRET assay relative to dopamine; type: cell-based; conditions: 0.5 h
[17] = target: T4, D(4) dopamine receptor (Homo sapiens) (UniProt P21917); assay: Agonist activity at human D4 receptor expressed in CHOK1 cells assessed as inhibition of forskolin-induced cAMP accumulation measured after 30 mins by Eu-cAMP tracer based TR-FRET assay relative to dopamine; type: functional, cell-based; outline: as §1
T4 sequence (whole entry): T2 sequence (P21917 whole entry)

[18] = target: T4, D(4) dopamine receptor (Homo sapiens); assay: Antagonist activity at human D4 receptor expressed in CHOK1 cells assessed as suppression of dopamine-induced inhibition of forskolin-stimulated cAMP accumulation measured after 30 mins by Eu-cAMP tracer based TR-FRET assay relative to dopamine; type: functional, cell-based; parameters: concentration or dose not given beside the values
[19] = target: T3, D(2) dopamine receptor; assay: Agonist activity at human D2L receptor expressed in CHOK1 cells assessed as induction of beta-arrestin recruitment measured after 90 mins by luminescence assay relative to control; type: cell-based
Outline: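 PathHunter enzyme-complementation assay in CHO-K1 cells stably expressing human D2R long isoform, seeded 2625 cells/well and incubated overnight. Compounds diluted in PBS with 0.2 μM sodium metabisulfite, tested at multiple concentrations, 90 min at 37 °C. Detection reagent then 45–60 min at room temperature, luminescence read. Normalized to maximal dopamine response. Nonlinear regression of triplicate runs, n = 3–4.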

[20] = target: T1, D(3) dopamine receptor; assay: Agonist activity at human D3 receptor expressed in CHOK1 cells assessed as induction of beta-arrestin recruitment measured after 90 mins by luminescence assay relative to control; type: cell-based; outline: as §2
[21] = target: T1, D(3) dopamine receptor; assay: Antagonist activity at human D3 receptor expressed in CHOK1 cells assessed as inhibition of dopamine-induced beta-arrestin recruitment measured after 90 mins by luminescence assay relative to control; type: cell-based; outline: as §3
[22] = target: T4, D(4) dopamine receptor (Homo sapiens); assay: Agonist activity at human D4 receptor expressed in CHOK1 cells assessed as induction of beta-arrestin recruitment measured after 90 mins by luminescence assay relative to control; type: cell-based; outline: as §2
[23] = target: T4, D(4) dopamine receptor (Homo sapiens); assay: Antagonist activity at human D4 receptor expressed in CHOK1 cells assessed as inhibition of dopamine-induced beta-arrestin recruitment measured after 90 mins by luminescence assay relative to control; type: cell-based; parameters: concentration or dose not given beside the values
[24] = target: D(1A) dopamine receptor (Homo sapiens) (UniProt P21728); assay: Agonist activity at D1 receptor (unknown origin) stably expressed in CHOK1 cells assessed as induction of beta-arrestin recruitment measured after 90 mins by luminescence assay; type: cell-based
D(1A) dopamine receptor (Homo sapiens), sequence (P21728 whole entry): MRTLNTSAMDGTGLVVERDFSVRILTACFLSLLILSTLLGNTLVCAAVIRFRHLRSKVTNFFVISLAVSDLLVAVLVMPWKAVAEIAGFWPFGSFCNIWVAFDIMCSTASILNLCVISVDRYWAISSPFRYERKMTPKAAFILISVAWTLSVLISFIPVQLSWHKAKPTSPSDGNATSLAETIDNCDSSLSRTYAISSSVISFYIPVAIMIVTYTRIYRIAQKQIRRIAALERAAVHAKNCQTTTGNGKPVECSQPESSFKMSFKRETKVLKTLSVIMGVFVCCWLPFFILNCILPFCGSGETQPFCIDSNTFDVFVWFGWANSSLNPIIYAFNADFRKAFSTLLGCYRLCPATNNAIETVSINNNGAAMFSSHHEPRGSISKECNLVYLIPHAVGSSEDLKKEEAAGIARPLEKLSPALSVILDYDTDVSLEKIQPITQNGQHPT

[25] = target: D(1B) dopamine receptor (Homo sapiens) (UniProt P21918); assay: Agonist activity at D5 receptor (unknown origin) stably expressed in CHOK1 cells assessed as induction of beta-arrestin recruitment measured after 90 mins by luminescence assay; type: cell-based
D(1B) dopamine receptor (Homo sapiens), sequence (P21918 whole entry): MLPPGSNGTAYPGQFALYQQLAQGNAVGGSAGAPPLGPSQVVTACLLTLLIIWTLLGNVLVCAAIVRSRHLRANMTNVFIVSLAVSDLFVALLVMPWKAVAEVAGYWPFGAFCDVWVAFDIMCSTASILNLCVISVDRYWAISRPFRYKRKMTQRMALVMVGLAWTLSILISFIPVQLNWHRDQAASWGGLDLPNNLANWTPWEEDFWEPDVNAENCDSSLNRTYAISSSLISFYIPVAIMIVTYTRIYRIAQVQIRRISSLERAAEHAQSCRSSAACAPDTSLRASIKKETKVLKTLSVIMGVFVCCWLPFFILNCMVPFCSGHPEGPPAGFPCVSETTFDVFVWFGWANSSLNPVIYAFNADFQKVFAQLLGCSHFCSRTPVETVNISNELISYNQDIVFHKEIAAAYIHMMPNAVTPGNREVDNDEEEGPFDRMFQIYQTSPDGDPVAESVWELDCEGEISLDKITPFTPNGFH

[26] = target: D(1A) dopamine receptor (Homo sapiens) (UniProt P21728); assay: Antagonist activity at D1 receptor (unknown origin) stably expressed in CHOK1 cells assessed as inhibition of dopamine-induced beta-arrestin recruitment measured after 90 mins by luminescence assay; type: cell-based
[27] = target: D(1B) dopamine receptor (Homo sapiens) (UniProt P21918); assay: Antagonist activity at D5 receptor (unknown origin) stably expressed in CHOK1 cells assessed as inhibition of dopamine-induced beta-arrestin recruitment measured after 90 mins by luminescence assay; type: cell-based

T1 sequence (P35462 whole entry): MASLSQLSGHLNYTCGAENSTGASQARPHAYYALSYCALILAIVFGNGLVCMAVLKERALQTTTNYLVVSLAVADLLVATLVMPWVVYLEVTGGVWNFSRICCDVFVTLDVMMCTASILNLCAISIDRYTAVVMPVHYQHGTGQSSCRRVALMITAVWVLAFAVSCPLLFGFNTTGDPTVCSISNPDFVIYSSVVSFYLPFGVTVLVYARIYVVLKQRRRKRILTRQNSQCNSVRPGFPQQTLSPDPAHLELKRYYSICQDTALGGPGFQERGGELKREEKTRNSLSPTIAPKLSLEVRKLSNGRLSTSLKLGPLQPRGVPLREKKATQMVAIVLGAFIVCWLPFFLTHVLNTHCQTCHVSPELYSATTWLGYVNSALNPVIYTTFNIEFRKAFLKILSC

## O=C(CN1CCN(c2ccccn2)CC1)Nc1cncnc1
[1]
  Ki: > 50000 nM
[2]
  Ki: 39300 nM
[3]
  EC50: Not Active
[4]
  inhibition (INH): 98.1%
[5]
  EC50: Not Active
[6]
  IC50: > 100000 nM
[7]
  EC50: Not Active
[8]
  INH: Not Active
[9]
  IC50: Not Active
[10]
  EC50: Not Active
[11]
  IC50: Not Active
[12]
  EC50: Not Active
[13]
  IC50: Not Active

## Cc1cccc(NC(=O)CN2CCN(c3ccccn3)CC2)c1
[1]
  Ki: > 10000 nM
[2]
  Ki: 212 nM
[14]
  Ki: 6480 nM
[15]
  Ki: 1.89 nM
[16]
  Emax: 19%
[17]
  Emax: 64.2%
[5]; read-out: EC50
  EC50: 3.6 nM
[18]
  inhibition: 43.2%
[6]
  IC50: 82.7 nM
[19]
  Emax: 23.9%
[20]
  Emax: 49.4%
[10]; read-out: EC50
  EC50: 6350 nM
[21]
  inhibition: inactive
[11]; read-out: IC50
  IC50: > 100000 nM
[22]
  Emax: 30.7%
[12]; read-out: EC50
  EC50: 394 nM
[23]
  inhibition: 78.9%
[13]; read-out: IC50
  IC50: 313 nM
[24]
  Activity: inactive
[25]
  Activity: inactive
[26]
  inhibition: inactive
[27]
  inhibition: inactive

## CCc1cccc(NC(=O)CN2CCN(c3ccccn3)CC2)c1
[2]
  Ki: 67.9 nM
[15]
  Ki: 2.23 nM
[16]
  Emax: 18.8%
[4]
  inhibition (INH): 88%
[17]
  Emax: 58%
[5]; read-out: EC50
  EC50: 28.7 nM
[18]
  inhibition: 58.4%
[6]
  IC50: 1310 nM
[19]
  Emax: 18.7%
[20]
  Emax: 44.7%
[21]
  inhibition: 100%
[22]
  Emax: 26.2%
[12]; read-out: EC50
  EC50: 133 nM
[23]
  inhibition: 59.7%
[13]; read-out: IC50
  IC50: 370 nM

## Cc1cccc(NC(=O)CCN2CCN(c3ccccn3)CC2)c1
[1]
  Ki: 3790 nM
[2]
  Ki: 297 nM
[14]
  Ki: 781 nM
[15]
  Ki: 32.2 nM
[16]
  Emax: 79.7%
[5]; read-out: EC50
  EC50: 612 nM
[6]
  IC50: 1630 nM
[19]
  Emax: 44.1%
[8]
  INH: 77.7%
[20]
  Emax: 41.4%
[10]; read-out: EC50
  EC50: 1600 nM
[11]; read-out: IC50
  IC50: > 50000 nM
[12]
  EC50: Not Active
[13]; read-out: IC50
  IC50: 1090 nM
[24]
  Activity: inactive
[25]
  Activity: inactive
[26]
  inhibition: inactive
[27]
  inhibition: inactive
